Screening data (PubChem)
Rows were chosen to be rich in hits. Some 1.4% of all compounds tested hit in one or more screens of this group.
A3A deaminase: human APOBEC3A DNA deaminase inhibition. AID 493011. P31941. inhibition, % at 20 µM. actives 0.41% (n = 330,000). recombinant A3A, FAM/TAMRA ssDNA deamination fluorescence;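 active = at least 40% inhibition at 20 µM here, with at most 30% in a related deaminase screen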
CXCR6 inh: CXCR6 (human) receptor inhibition. O00574. CHO-K1 PathHunter CXCR6 beta-arrestin, luminescence. inhibition, % at 20 µM. actives 0.36% (n = 360,000). AID 602244; in the data active = inhibition above about 34%, passing the limit was not always enough;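 note: antagonist mode with CXCL16 agonist at 10 nM final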
Target sequence (O00574 whole entry, looked up): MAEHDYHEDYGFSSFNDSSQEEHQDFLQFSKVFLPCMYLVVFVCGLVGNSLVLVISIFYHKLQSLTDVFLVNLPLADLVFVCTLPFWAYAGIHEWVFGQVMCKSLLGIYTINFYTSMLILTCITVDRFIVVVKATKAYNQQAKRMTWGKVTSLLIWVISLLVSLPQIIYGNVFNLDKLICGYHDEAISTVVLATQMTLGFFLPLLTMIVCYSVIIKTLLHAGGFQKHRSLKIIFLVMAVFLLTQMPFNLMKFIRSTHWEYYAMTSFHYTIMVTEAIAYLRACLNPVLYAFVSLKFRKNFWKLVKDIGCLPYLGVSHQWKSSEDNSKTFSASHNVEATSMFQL
APJ ag: activates the human apelin receptor APJ; CHO-K1 APJ PathHunter beta-arrestin, luminescence; 0% DMSO wells, 100% apelin; activation, % at 20 µM; actives 0.11% (n = 330,000); AID 2520;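 active = activation more than six SD over the plate average, tested at 20 µM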
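Assay system: CHO-K1 cells stably expressing ProLink-tagged human APJ and arrestin–beta-gal acceptor. Compound dosing: 20 µM single point, 1% DMSO. Times: 16-18 h seeding, 90 min dark compound exposure, 60 min detection. Detection: beta-gal luminescence. Evaluation: APJ–arrestin association signal. Controls: negative DMSO alone, positive Apelin-13 at 10 nM.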
A3G deaminase: APOBEC3G (human) deaminase inhibition; Q9HC16; recombinant A3G, ssDNA deamination FAM/TAMRA fluorescence; actives 0.28% (n = 330,000); inhibition, % at 20 µM;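 active = inhibition of at least 40% at 20 µM, with no more than 30% in the related APOBEC3A deaminase screen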
Target sequence (Q9HC16 whole entry, looked up): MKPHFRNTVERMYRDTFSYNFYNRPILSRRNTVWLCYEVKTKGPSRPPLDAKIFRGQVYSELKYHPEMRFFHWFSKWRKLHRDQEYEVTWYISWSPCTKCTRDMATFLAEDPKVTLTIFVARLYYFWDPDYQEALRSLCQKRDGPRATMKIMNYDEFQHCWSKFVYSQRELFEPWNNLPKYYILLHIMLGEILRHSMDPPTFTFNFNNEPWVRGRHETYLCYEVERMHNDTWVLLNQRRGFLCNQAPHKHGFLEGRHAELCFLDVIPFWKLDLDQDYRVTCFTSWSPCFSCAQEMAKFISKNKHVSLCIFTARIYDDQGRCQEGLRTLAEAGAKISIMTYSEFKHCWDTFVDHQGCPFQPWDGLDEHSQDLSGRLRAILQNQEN
APJ antagonist: blocks the human apelin receptor APJ; AID 2521; CHO-K1 APJ beta-arrestin complementation, luminescence; inhibition, % at 20 µM; actives 0.32% (n = 330,000); P35414;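 active = inhibition above about 40% at 20 µM, limit read from the data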;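 note: cells challenged with 10 nM apelin-13 agonist together with compound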
CCR6 antag: CCR6 (human) receptor antagonism; P51684; CHO-K1 CCR6 PathHunter beta-arrestin, luminescence, CCL20-stimulated; inhibition, % at 20 µM; actives 0.49% (n = 340,000); AID 493098;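 active = compounds whose inhibition of the agonist-driven luminescence signal at 20 µM reaches about 50%, limit read from the data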;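 note: cells stimulated with CCL20 at 14 nM final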
APOBEC3A confirm: APOBEC3A (human) deaminase inhibition, confirmed. actives 63% (n = 1,400). recombinant A3A, ssDNA deaminase UDG fluorescence assay. shares compounds with A3A deaminase. AID 493151. inhibition, % at 20 µM;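 active = inhibition reaching a set limit, 80% of the first screen's cutoff, at 20 µM in any replicate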
UDG ctr A3A: UDG inhibition in APOBEC3A counter-screen | UDG counterscreen, FAM/TAMRA uracil oligo fluorescence | 1,000 tested, under 10 active | inhibition, % at 20 µM | shares compounds with A3A deaminase; call rule not given here
Large screens that a line does not name were inactive (follow-up assays come after a bar, where shown).

C[n+]1ccc(C(=O)Nc2ccccc2Cl)cc1	A3A deaminase 73.0 | APOBEC3A confirm 68.8 | UDG ctr A3A inactive
Cc1cc(/C=N/NC(=O)c2cccc(N(C)C)c2)c(C)n1-c1cc(C(=O)O)cc(C(=O)O)c1	A3A deaminase 66 | APOBEC3A confirm 65 | UDG ctr A3A inactive
Cc1ccc(C)c(OCCC(=O)OCC(=O)N2c3ccccc3NC(=O)C2(C)C)c1	A3A deaminase 51.9 | APOBEC3A confirm 55.5 | UDG ctr A3A inactive
COCc1cc(C)nc(N2CCN(c3ccccc3)CC2)c1C#N	none
O=C1c2ccccc2C(=O)N1c1ncc(Cc2ccc(Cl)cc2)s1	none (no result: A3A deaminase, APJ ag, A3G deaminase, APJ antagonist)
CCN1/C(=C/c2ccc3cccc(C)c3[n+]2CC)Sc2ccccc21	A3A deaminase 70 | APOBEC3A confirm 85 | UDG ctr A3A inactive
Cc1ccnc(NS(=O)(=O)c2ccc(NC(=O)Cc3cccs3)cc2)n1	A3A deaminase 54 | APOBEC3A confirm 61 | UDG ctr A3A inactive
C/C(=N\OCC(=O)N/N=C/c1ccc(C)cc1O)c1cccs1	A3A deaminase 51.1 | APOBEC3A confirm inactive | UDG ctr A3A inactive
CCOC(=O)Cn1c2[n+](c3ccccc31)CC(O)CS2 (stereo unspecified)	A3A deaminase 69 | APOBEC3A confirm 86 | UDG ctr A3A inactive
Cc1cccc(NC(=O)c2cccnc2)c1	none
Cc1c2ccccc2cc(Cc2ccccc2)[n+]1C	A3A deaminase 43.3 | APOBEC3A confirm 60.2 | UDG ctr A3A inactive
Nc1nnc(SCC(=O)N2CCN(Cc3ccccc3)CC2)s1	A3A deaminase 64.0 | APOBEC3A confirm inactive
Cc1c(-c2ccnc3cc(C(=O)O)nn23)cnn1C	A3A deaminase 49 | APOBEC3A confirm 32 | UDG ctr A3A inactive
O=C(NCc1ccc(F)cc1)OC1CC2CC1[C@H]1CCCCN1C2=O (stereo partly specified)	none (no result: A3A deaminase, APJ ag, A3G deaminase, APJ antagonist, CCR6 antag)
Cc1c(Cl)cccc1NC(=O)CNC(=O)c1ccc(F)cc1	none
CCCc1nc2sc3c(SCC(=O)NCc4ccco4)ncnc3c2c2c1CCC2	A3A deaminase 54.4 | APOBEC3A confirm 42.3 | UDG ctr A3A inactive
COc1ccc(CNC(=O)[C@H](Cc2ccccc2)NC(=O)CC[C@H]2O[C@@H](n3ccc(=O)[nH]c3=O)[C@H](O)[C@@H]2O)cc1	none (no result: A3A deaminase, APJ ag, A3G deaminase, APJ antagonist, CCR6 antag)
O=C(CSc1ccccn1)N1CCc2ccccc21	A3A deaminase 66 | APOBEC3A confirm inactive
Cn1c2ccccc2c2cc([N+](=O)[O-])ccc21	none
Cc1ccc2c(c1)S/C(=C\c1cccc[n+]1C)N2CCO	A3A deaminase 58 | APOBEC3A confirm 89 | UDG ctr A3A inactive
COc1ccc2c(c1)c(=O)oc1cc(OCC(=O)N3CCc4ccccc4C3)ccc12	A3A deaminase 45 | APOBEC3A confirm 71 | UDG ctr A3A inactive
Cc1cc2c(cc1C)NC(=O)C(C)CN2 (stereo unspecified)	none (no result: A3A deaminase, APJ ag, A3G deaminase, APJ antagonist, CCR6 antag)
CC1=CC(C)(C)[N+](C)(C)c2ccc(C)cc21	A3A deaminase 45 | APOBEC3A confirm 71 | UDG ctr A3A inactive
CCCNc1c(F)c(F)c2c(C)c3ccccc3nc2c1F	A3A deaminase 42 | APOBEC3A confirm inactive | UDG ctr A3A inactive
O=C(CSc1ccc(-c2ccncc2)nn1)N1CCCCC1	A3A deaminase 102 | APOBEC3A confirm inactive | UDG ctr A3A inactive
CCOC(=O)C1=C(CS(=O)(=O)c2ccc(F)cc2)NC(=O)NC1c1ccc(O)c(O)c1 (stereo unspecified)	none
Cc1ccc(C)c(NC(=O)c2cc[n+](C)cc2)c1	A3A deaminase 78.9 | APOBEC3A confirm 68.8 | UDG ctr A3A inactive
CCCCC(=O)N(C)c1c(C)nc2ccc(C(=O)N3CCNC(=O)C3)cn12	none (no result: A3A deaminase, APJ ag, A3G deaminase, APJ antagonist, CCR6 antag)
CN(C)/N=C/c1c(O)ccc2ccccc12	none
CC(C)Cc1nnc(NC(=O)CCC(=O)NCc2ccccc2Cl)s1	none
Cc1ccc(S(=O)(=O)Nc2ccccc2-c2ccccc2NS(=O)(=O)c2ccc(C)cc2)cc1	none
Cc1ccccc1CSCC(=O)Nc1ccccc1Br	A3A deaminase 72 | APOBEC3A confirm inactive
CCOC(=O)c1ccc2c(c1)N(C)C(=O)c1ccccc1S2	A3A deaminase 57.5 | APOBEC3A confirm 81.6 | UDG ctr A3A inactive
CC(=O)Nc1cccc(NC(=O)Cc2cccs2)c1	none
CC(C)C[C@@H](NC(=O)C1CCC(CNC(=O)[C@@H]2CCCN2C(=O)OC(C)(C)C)CC1)C(=O)O (stereo partly specified)	none
O=C(CSc1nc2ccccc2[nH]1)N1CCN(c2ccccc2)CC1	none
N#C/C(=C\c1ccc(O)c([N+](=O)[O-])c1)c1nc2ccccc2s1	none (no result: A3A deaminase, APJ ag, A3G deaminase, APJ antagonist)
C[N+](C)(C)CCCCCC(=O)/C=N/O	A3A deaminase 53.0 | APOBEC3A confirm 66.3 | UDG ctr A3A inactive
Oc1c(CN2CCN(c3ccccc3)CC2)cc(Br)c2cccnc12	none (no result: A3A deaminase, APJ ag, A3G deaminase, APJ antagonist)
CCC1CCc2c(sc(NC(=O)c3ccco3)c2C(N)=O)C1 (stereo unspecified)	none
CCc1n(CC(O)COCc2ccccc2)c2ccccc2[n+]1C (stereo unspecified)	A3A deaminase 58.5 | APOBEC3A confirm 78.5 | UDG ctr A3A inactive
C[n+]1ccc(/C=C/c2cccs2)cc1	A3A deaminase 52 | APOBEC3A confirm 54
CC(=O)Nc1nnc(SCC(=O)NCC2CCCO2)s1 (stereo unspecified)	A3A deaminase 41 | APOBEC3A confirm 40 | UDG ctr A3A inactive
Cc1c(-n2c(O)c(C3=c4ccccc4=NC3=O)sc2=O)c(=O)n(-c2ccccc2)n1C	none
Cn1cnc([N+](=O)[O-])c1Oc1cccc2ccccc12	none
Cc1cc(C)n2c(SCC(=O)Nc3cc(S(=O)(=O)N(C)C)ccc3C)nnc2n1	A3A deaminase 40 | APOBEC3A confirm inactive
CC(C)COC(=O)N1CC(O)CC1C(=O)Nc1ccc2c(c1)OCO2 (stereo unspecified)	A3A deaminase 53.5 | APOBEC3A confirm 80.9 | UDG ctr A3A inactive
CCN(CC(=O)Nc1c(F)cccc1F)C(=O)c1ccccn1	none
COc1ccc(N2CCN(C(=O)COc3ccc4ccccc4c3)CC2)cc1	A3A deaminase 46 | APOBEC3A confirm inactive | UDG ctr A3A inactive
CCOC(=O)C1CCCN(CC(=O)Nc2cc(C)cc(C)c2)C1 (stereo unspecified)	A3A deaminase 60.1 | APOBEC3A confirm inactive
O=C(N/N=C/c1cc(Br)c(Br)o1)c1ccc2c(c1)OCCO2	A3A deaminase 76 | APOBEC3A confirm 50 | UDG ctr A3A inactive
COc1cccc(/C=N/n2c(COc3ccccc3)n[nH]c2=S)c1	none
CNc1ncnc2c1ncn2[C@H]1CN(CCc2ccccc2)C[C@@H](CO)O1	none (no result: A3A deaminase, APJ ag, A3G deaminase, APJ antagonist, CCR6 antag)
Cc1ccccc1NC(=O)NNC(=O)CCc1ccccc1	A3A deaminase 40.5 | APOBEC3A confirm inactive
CCOCCCNC(=O)c1ccc2c(c1)N=C(CC)c1cc(Br)ccc1S2	none
O=C(COc1ccc2ccccc2c1)N1CCN(c2ccccc2)CC1	none
CCCCS(=O)(=O)/C=C\C1C2C=CC(C2)C1S(=O)(=O)CCCC (stereo unspecified)	none
CC(=O)c1ccc(S(=O)(=O)NC2CCCCCCC2)cc1	none
